Source: PubChem BioAssay
“And” between values parts separate entries of the source, which are not always exact repeats. Equal entries are not always repeated. The source made the active and inactive calls.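 Rule for the calls, unless noted: active = viability at or below 10% of carrier control in both of two separate runs; inconclusive = viability at or below 10% in only one of the two runs; inactive = the rest.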

Experiments:
[1] = reduced viability of SK-BR-3 breast cancer cells – cell-based, 24 h, human, pilot screen (AID 572); settings: SK-BR-3 viability, CellTiter-Glo luminescence, at 10 µM, stronger effect = lower value;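 note: compound exposure lasted between 18 and 24 h rather than exactly 24 h; 100% = carrier-treated control wells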
[2] = HUVEC growth inhibition – cell-based, human, primary screen (AID 575;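 active = viability at or below 30% in both replicate assays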;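 note: 100% = median of untreated cell wells with 0.1% DMSO on each plate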); settings: HUVEC proliferation, CellTiter-Glo luminescence, 72 h; at 10 µM; stronger effect = lower value
How it was run: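 Assay system: Primary human umbilical vein endothelial cells | Quantity: 1250 cells per well | Medium: Supplemented EBM, 2% fetal bovine serum | Detection: CellTiter-Glo luminescence measuring cellular ATP | Read-out: % viability vs DMSO wells | Plate: Collagen-coated 384-well format | Times: 72 h exposure, 37 °C, 5% CO2, 30 min RT equilibration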

[3] = H69AR cell proliferation blockers – human, duplicate replicates, primary screen (AID 580;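 active = viability at or under a set limit in both replicates, limit being median viability minus 3 SD, cut at about 48% in these data, passing the limit was not always enough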;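 note: 100% = mean luminescence of untreated wells and 0% = no signal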); settings: H69AR lung tumor cells viability, ATP luminescence, 72 h; at 10 µM; stronger effect = lower value
[4] = MRP1 drug-resistance reversers in H69AR cells – cell-based, doxorubicin co-treatment, pilot screen (AID 601;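 active = viability loss from added drug above about 55%, and viability with drug at most 40%, in both replicates, limit read from the data, passing the limit was not always enough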); settings: CellTiter-Glo, 72 h, at 10 µM; for differential viability (reversal): stronger effect = higher value
[5] = yeast transport mutant growth inhibition pilot in 384-well plates, post-Golgi transport modulator project (AID 636; in the data active = inhibition above about 31%); settings: absorbance 615 nm, about 18 h, stronger effect = higher value
[6] = growth suppression of yeast trafficking mutant, preliminary HTS, modulators of trafficking downstream of Golgi apparatus project, 1536-format plate, OD 615 nm (AID 637; in the data active = inhibition above about 30%); settings: yeast transport mutant growth, absorbance 615 nm, 18 h; stronger effect = higher value
[7] = H69AR cells + 2 uM doxorubicin, measured here: viability with 2 uM doxorubicin, stronger effect = lower value
[8] = H69AR cells, compound alone cytotoxicity

SMILES | viability [1] | viability [2] | viability [3] | differential viability (reversal) ([4]; H69AR cells + 2 uM doxorubicin) | viability [4, 7] | viability [4, 8] | inhibition [5] | inhibition [6]
COc1cccc(C=Nc2ccc3c(c2)OCCO3)c1O | 115% (inactive) | 79.2% (inactive) | 83% (inactive) | -12% (inactive) | 95% | 83% | 1.95% (inactive) | -0.33% (inactive)
c1ccc2c(NC3CCCC3)nnc(NC3CCCC3)c2c1 | 60% (inactive) | 83.1% (inactive) | 91.4% (inactive) | 1.81% (inactive) | 89.6% | 91.4% | -0.92% (inactive) | -7.46% (inactive)
C1CCN=C(Nc2nc3c(s2)CCCC3)CC1 | 104% (inactive) | 109% (inactive) | 89.4% (inactive) | 7.56% (inactive) | 81.9% | 89.4% | -5.6% (inactive) | -1.45% (inactive)
CCSCc1nnc(SCC(=O)Nc2cccc(SC)c2)n1C | 66% (inactive) | 84.3% (inactive) | 90.3% (inactive) | -14.9% (inactive) | 105% | 90.3% | -6.58% (inactive) | -0.18% (inactive)
CCN1CCN(c2nc3c(c(=O)n(C)c(=O)n3C)n2Cc2cccc3ccccc23)CC1 | 87% (inactive) | 104% (inactive) | 87.7% (inactive) | 3.33% (inactive) | 84.4% | 87.7% | -6.58% (inactive) | 0.91% (inactive)
COc1cccc(OCC(=O)Nc2ccccc2C(N)=O)c1 | 110% (inactive) | 99.9% (inactive) | 97% (inactive) | 13.1% (inactive) | 83.9% | 97% | -1.51% (inactive) | 1.13% (inactive)
Cc1ccc(CS(=O)(=O)Cc2ccc(C(=O)NCc3ccccn3)o2)cc1 | 95% (inactive) | 99.8% (inactive) | 99.4% (inactive) | 9% (inactive) | 90.4% | 99.4% | -1.87% (inactive) | -0.18% (inactive)
CCN(CCCc1ccccc1)CCCc1ccccc1 | 76% (inactive) | 77.6% (inactive) | 78.6% (inactive) | -12.7% (inactive) | 91.2% | 78.6% | 2.34% (inactive) | 15% (inactive)
Fc1cccc(NCc2cn3ccccc3n2)c1 | 81% (inactive) | 105% (inactive) | 87.6% (inactive) | -1.66% (inactive) | 89.2% | 87.6% | -5% (inactive) | 21.4% (inactive)
CC1(C)O[C@@H]2C[C@H]3[C@@H]4C[C@H](F)C5=CC(=O)CC[C@]5(C)[C@H]4[C@@H](O)C[C@]3(C)[C@]2(C(=O)CO)O1 | 104% (inactive) | 107% (inactive) | 95.2% (inactive) | -2.5% (inactive) | 97.7% | 95.2% | -5.45% (inactive) | -0.5% (inactive)
CCN(CC)CC(=O)Nc1c(C)cccc1C | 101% (inactive) and 123% (inactive) | 97.3% (inactive) and 96.1% (inactive) | 107% (inactive) and 101% (inactive) | 15.8% (inactive) and 10.7% (inactive) | 91.2% and 90% | 107% and 101% | -3.38% (inactive) | -3.67% (inactive) and 1.67% (inactive)
Cc1ccc(Nc2nc(Oc3ccc(=O)[nH]n3)nc(N(C)C)n2)cc1 | 81% (inactive) | 101% (inactive) | 94% (inactive) | 16.1% (inactive) | 77.9% | 94% | -3.7% (inactive) | 1.94% (inactive)
Cn1c2c(c(=O)n(C)c1=O)C(NC(=O)C(C)(C)C)(C(F)(F)F)C(=O)N2 (centres undefined) | 105% (inactive) | 98.7% (inactive) | 90.3% (inactive) | 9.01% (inactive) | 81.3% | 90.3% | -6.62% (inactive) | -1.82% (inactive)
CCN(CC)CCOC(=O)C(c1ccccc1)c1ccccc1 | 81% (inactive) | 81.1% (inactive) | 101% (inactive) | 7.5% (inactive) | 93.2% | 101% | -4.81% (inactive) | 1.67% (inactive)
Cc1ccc(S(=O)(=O)C(C#N)c2nc3ccccc3nc2OC(C)C)cc1 (centres undefined) | 101% (inactive) | 91% (inactive) | 105% (inactive) | 7.79% (inactive) | 97.3% | 105% | -4.13% (inactive) | 4.55% (inactive)
Cc1ccc2c(CC(=O)OCc3csc(C)n3)coc2c1 | 106% (inactive) | 90.3% (inactive) | 98.5% (inactive) | 2.5% (inactive) | 96% | 98.5% | -8.78% (inactive) | 3.77% (inactive)
CC(C)CN(C(=O)c1ccc(=O)n(C)n1)c1nc2ccccc2s1 | 94% (inactive) | 107% (inactive) | 90.2% (inactive) | 4.96% (inactive) | 85.2% | 90.2% | -1.08% (inactive) | 1.09% (inactive)

SMILES | viability [1] | viability [2] | viability [3] | differential viability (reversal) ([4]; H69AR cells + 2 uM doxorubicin) | viability [4, 7] | viability [4, 8] | inhibition [5] | inhibition [6]
CCCN(CCC)S(=O)(=O)c1ccc(C(=O)O)cc1 | 99% (inactive) | 96.2% (inactive) | 97.2% (inactive) | 10.1% (inactive) | 87.1% | 97.2% | -0.52% (inactive) | -1.5% (inactive)
CCOc1ccc(S(=O)(=O)N(C)C)cc1-c1nc2c(C(C)(C)C)nn(C)c2c(=O)[nH]1 | 99% (inactive) | 103% (inactive) | 78.9% (inactive) | 0.77% (inactive) | 78.1% | 78.9% | -2.03% (inactive) | -3.09% (inactive)
O=C(Cn1cnc2c(cnn2-c2ccc(F)cc2)c1=O)N1CCN(c2ccccc2)CC1 | 97% (inactive) | 94% (inactive) | 70.3% (inactive) | 4.54% (inactive) | 65.8% | 70.3% | 0.39% (inactive) | -5.57% (inactive)
COc1ccc(-c2noc(CCCOc3ccccc3)n2)cc1OC | 78% (inactive) | 103% (inactive) | 93.7% (inactive) | -7.4% (inactive) | 101% | 93.7% | -1.92% (inactive) | 4.91% (inactive)
Cc1ccc(-c2nc3cc(NC(=O)C(C)C)ccc3o2)cc1C | 80% (inactive) | 51.8% (inactive) | 72.9% (inactive) | 2.97% (inactive) | 69.9% | 72.9% | -4.66% (inactive) | -8.55% (inactive)
COc1cc(NS(=O)(=O)c2ccc(N)cc2)nc(OC)n1 | 109% (inactive) | 80.7% (inactive) | 100% (inactive) | 11.7% (inactive) | 88.4% | 100% | 1.43% (inactive) | 3.83% (inactive)
Cc1ccc(CCNC(=O)C2CCC(=O)N2C2CCCC2)cc1 (centres undefined) | 79% (inactive) | 99.7% (inactive) | 94.9% (inactive) | 13% (inactive) | 81.9% | 94.9% | -2.08% (inactive) | 0% (inactive)
O=C(COC(=O)CCOc1ccccc1)Nc1ccc(Cl)cn1 | 75% (inactive) | 102% (inactive) | 91% (inactive) | -17% (inactive) | 108% | 91% | -2.74% (inactive) | -4.36% (inactive)
COc1ccc(Cl)cc1NC(=O)CSc1nncn1-c1cccnc1 | 92% (inactive) | 102% (inactive) | 88.3% (inactive) | 2.01% (inactive) | 86.3% | 88.3% | -7.07% (inactive) | -3.27% (inactive)
C1=C(CCNc2ncnc3c2cnn3-c2ccccc2)CCCC1 | 98% (inactive) | 116% (inactive) | 88.7% (inactive) | 6.36% (inactive) | 82.3% | 88.7% | -4.13% (inactive) | 0.91% (inactive)
Cc1cc(C)cc(N2C(=O)C3C4C=CC(C4)C3C2=O)c1 (centres undefined) | 100% (inactive) | 109% (inactive) | 93% (inactive) | 7.94% (inactive) | 85% | 93% | -3.15% (inactive) | 2.36% (inactive)
COCCNC(=S)c1ccc(OC)cc1 | 118% (inactive) | 112% (inactive) | 86% (inactive) | 8.94% (inactive) | 77.1% | 86% | -8.27% (inactive) | 5.27% (inactive)
CC1(C)CC(=O)c2sc(NS(C)(=O)=O)nc2C1 | 119% (inactive) | 101% (inactive) | 96% (inactive) | 12.7% (inactive) | 83.2% | 96% | -6.16% (inactive) | 1.94% (inactive)
CCO/C([O-])=N/c1c[n+](N2CCOCC2)no1 | 81% (inactive) | 95.9% (inactive) | 86.7% (inactive) | -3.3% (inactive) | 90% | 86.7% | 1.3% (inactive) | 2.33% (inactive)
c1ccc2c(c1)CCCC2C1=NCCN1 (centres undefined) | 100% (inactive) | 84.6% (inactive) | 95.3% (inactive) | 6.75% (inactive) | 88.6% | 95.3% | -2.6% (inactive) | 1% (inactive)
CCCCN1C[C@H](O)[C@@H](O)[C@H](O)[C@H]1CO | 123% (inactive) | 88.9% (inactive) | 96.5% (inactive) | -3.9% (inactive) | 100% | 96.5% | 1.82% (inactive) | 27% (inactive)
